ChEMBL document CHEMBL1144013, “Indol-3-yl-tetramethylcyclopropyl ketones: effects of indole ring substitution on CB2 cannabinoid receptor activity” (J Med Chem, 2008)
Active and inactive are the calls of the source. The rule behind the calls is not given here.

Columns and labels:
[1] = target: T1, Cannabinoid receptor 2 (Homo sapiens, UniProt P34972); assay: Displacement of [3H]CP-55940 from human recombinant CB2 receptor expressed in HEK cells; format: cell-based, HEK293; details: read-out: Ki
[2] = target: T1, Cannabinoid receptor 2; assay: Agonist activity at human recombinant CB2 receptor expressed in HEK cells assessed as calcium mobilization by FLIPR; format: functional, cell-based, HEK293
In short: (§1)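 HEK cells stably coexpressing human CB2 and chimeric Gαq/o5 protein, seeded 75,000/well one day before; no-wash calcium dye.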

[3] = target: T1, Cannabinoid receptor 2; assay: Agonist activity at human recombinant CB2 receptor expressed in HEK cells assessed as calcium mobilization by FLIPR relative to CP-55940; format: functional, cell-based; details: HEK293; in short: as §1
[4] = organism: Rattus norvegicus; assay: Antiinflammatory activity against rat CFA-induced chronic inflammatory thermal hyperalgesia model assessed as effect on paw withdrawal latency; format: functional, organism-based
In short: (§2)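 Rats given 150 µL of 50% CFA in PBS into right hind plantar paw; thermal hyperalgesia tested 48 h later. Compound in 5% DMSO/95% PEG; PWL read 30 min post dose in ipsilateral and contralateral paws, 3 trials ~5 min apart, mean of two shortest latencies. n = 6 per dose; compared against vehicle. Antagonist pretreatment group included.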

[5] = organism: Rattus norvegicus; assay: Antiinflammatory activity against CB1 receptor antagonist SR-141716A-pretreated rat CFA-induced chronic inflammatory thermal hyperalgesia model assessed as effect on paw withdrawal latency; format: functional, organism-based
In short: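 Rats received 150 µL of 50% CFA in PBS into the right hind plantar paw. Thermal hyperalgesia was tested 48 h later after antagonist pretreatment, dosing in 5% DMSO/95% PEG vehicle, n = 6 per dose. Paw withdrawal latency was measured 30 min post-dose in the ipsilateral and contralateral paws, with 3 trials about 5 min apart. The value is the mean of the two shortest latencies, compared with vehicle.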

[6] = organism: Rattus norvegicus; assay: Antiinflammatory activity against CB2 receptor antagonist SR-144528-pretreated rat CFA-induced chronic inflammatory thermal hyperalgesia model assessed as effect on paw withdrawal latency; format: functional, organism-based; in short: as §2
[7] = target: Cannabinoid receptor 1 (Homo sapiens, UniProt P21554); assay: Displacement of [3H]CP-55940 from human recombinant CB1 receptor expressed in HEK cells; format: cell-based, HEK293
[8] = organism: Homo sapiens; assay: Selectivity for human recombinant CB2 receptor over human recombinant CB1 receptor
In short: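 Ki ratio from [3H]CP-55940 (0.5 nM) competition binding: human CB1 membranes from stably expressing […] cells versus human CB2 membranes from stably expressing HEK cells. Tris-HCl pH 7.4 buffer with EDTA, MgCl2, BSA; 90 min at 30 °C; filtration counting; nonspecific with 10 µM unlabeled ligand; ≥3 experiments in duplicate.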

T1 sequence (P34972 whole entry): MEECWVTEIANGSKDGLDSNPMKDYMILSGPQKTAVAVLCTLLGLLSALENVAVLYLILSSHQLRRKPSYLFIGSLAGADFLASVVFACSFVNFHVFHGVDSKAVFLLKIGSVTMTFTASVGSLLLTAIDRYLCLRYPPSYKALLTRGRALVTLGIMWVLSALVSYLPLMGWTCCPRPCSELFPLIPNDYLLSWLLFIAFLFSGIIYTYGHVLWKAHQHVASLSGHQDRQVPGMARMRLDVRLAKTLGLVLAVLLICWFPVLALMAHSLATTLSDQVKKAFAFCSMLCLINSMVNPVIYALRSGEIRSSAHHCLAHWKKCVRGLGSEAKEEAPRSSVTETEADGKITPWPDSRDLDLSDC
Chain of Cannabinoid receptor 1 (P21554 whole entry): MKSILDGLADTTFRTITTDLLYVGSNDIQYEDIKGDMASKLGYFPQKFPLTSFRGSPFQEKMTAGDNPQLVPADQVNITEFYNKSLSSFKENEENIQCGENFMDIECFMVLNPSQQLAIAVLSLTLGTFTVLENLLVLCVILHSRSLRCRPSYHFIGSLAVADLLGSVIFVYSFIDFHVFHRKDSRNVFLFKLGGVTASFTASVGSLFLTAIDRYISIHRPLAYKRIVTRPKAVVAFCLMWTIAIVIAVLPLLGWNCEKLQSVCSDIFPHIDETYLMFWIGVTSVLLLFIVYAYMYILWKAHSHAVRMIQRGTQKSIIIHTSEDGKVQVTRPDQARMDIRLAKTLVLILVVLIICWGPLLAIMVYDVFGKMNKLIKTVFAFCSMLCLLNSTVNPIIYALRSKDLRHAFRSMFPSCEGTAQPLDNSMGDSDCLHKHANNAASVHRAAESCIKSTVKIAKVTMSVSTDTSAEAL

Which Ki [1] does the source give for `CC1(C)C(C(=O)c2cn(CC3CCOCC3)c3cccc(O)c23)C1(C)C` here?
The Ki was 3.9 nM.

What about the EC50 [2] of the same molecule?
Its EC50 is 64 nM.

What about the Activity [3] of the same molecule?
The Activity was 94%.

And the Activity [4]?
Its Activity is “Dose-dependent effect”.

Which Activity [5] does the source give for `Cc1c(C(=O)NN2CCCCC2)nn(-c2ccc(Cl)cc2Cl)c1-c1ccc(Cl)cc1` here?
Its Activity is “Active”.

What does the source list for `CC1(C)C(C(=O)c2cn(CCN3CCOCC3)c3ccccc23)C1(C)C`?
Ki [1]: 4.4 nM; EC50 [2]: 14 nM; Activity [3]: 71%; Activity [4]: Active

`Cc1ccc(Cn2nc(C(=O)NC3C(C)(C)C4CC[C@@]3(C)C4)cc2-c2ccc(Cl)c(C)c2)cc1` (some centres not stated) was tested. Which Activity [6] did it give?
The Activity was “inactive”.

Which results are given for `CC1(C)C(C(=O)c2cn(CC3CCOCC3)c3cc(-c4ccccc4)ccc23)C1(C)C`?
Ki [1]: 0.41 nM; Ki ([7]; read-out: Ki): 228 nM; Ratio Ki [8]: 556; EC50 [2]: > 10000 nM; Activity [4]: inactive

`COc1cccc2c1c(C(=O)C1C(C)(C)C1(C)C)cn2CC1CCOCC1` was tested. Which Ki [1] did it give?
Its Ki is 3.3 nM.

What about the Ki ([7]; read-out: Ki) of the same molecule?
Its Ki is 1090 nM.

What about the Ratio Ki [8] of the same molecule?
The Ratio Ki was 330.

And the EC50 [2]?
Its EC50 is 81 nM.

And the Activity [3]?
Its Activity is 37%.

With `CC1(C)C(C(=O)c2cn(CC3CCOCC3)c3ccc(N)cc23)C1(C)C` as the molecule, how does the Ki [1] read?
The Ki was 9.3 nM.

And the Ki ([7]; hek293, read-out: Ki)?
Its Ki is > 1000 nM.

What about the Ki ([7]; read-out: Log Ki (converted)) of the same molecule?
The Ki was > 1000 nM.

And the Ratio Ki [8]?
Its Ratio Ki is 108.

And the EC50 [2]?
The EC50 was 10 nM.

What about the Activity [3] of the same molecule?
The Activity was 80%.

For `CC1(C)C(C(=O)c2cn(CCN3CCOCC3)c3cccc(N)c23)C1(C)C`, which Ki [1] is on record?
The Ki was 32 nM.

What about the Ki ([7]; read-out: Ki) of the same molecule?
Its Ki is > 3500 nM.

And the Ki ([7]; read-out: Log Ki (converted))?
The Ki was > 3470 nM.

And the Ratio Ki [8]?
The Ratio Ki was > 109.

What about the EC50 [2] of the same molecule?
Its EC50 is 50 nM.

What about the Activity [3] of the same molecule?
Its Activity is 41%.

What does the source list for `CC1(C)C(C(=O)c2cn(CC3CCOCC3)c3ccc(CO)cc23)C1(C)C`?
Ki [1]: 113 nM; Ki ([7]; read-out: Ki): > 10000 nM; Ratio Ki [8]: > 88; EC50 [2]: 73 nM; Activity [3]: 53%

`CC1(C)C(C(=O)c2cn(CC3CCOCC3)c3ccc(Br)cc23)C1(C)C` was tested. Which Ki [1] did it give?
Its Ki is 6.6 nM.

And the Ki ([7]; read-out: Ki)?
The Ki was 1930 nM.

And the Ratio Ki [8]?
Its Ratio Ki is 292.

What about the EC50 [2] of the same molecule?
Its EC50 is 280 nM.

And the Activity [3]?
Its Activity is 54%.
